According to ChEMBL document CHEMBL1122251, “4-(Aminoalkyl)-7-hydroxy-2(3H)-indolones, a novel class of potent presynaptic dopamine receptor agonists” (J Med Chem, 1983):
Blank lines part the entries; values can stand above or below the compound they belong to.

Columns and labels:
Dopamine receptor [1] = assay: Tested in vitro for dopamine agonist activity in rabbit ear artery after at a dose of 3 mg/kg; format: functional, Oryctolagus cuniculus
How it was run: (§1)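 Isolated perfused rabbit ear artery preparation, used to assess activation of presynaptic dopamine receptors.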

Canis familiaris [2] = assay: Tested in vivo for change in maximal arterial pressure (MAP) in dog after intravenous dose of 30 (ug/kg)/min
Canis familiaris [3] = assay: Tested in vivo for change in heart rate(HR) in dog after intravenous dose of 3 mg/kg; format: functional, Canis lupus familiaris
Canis familiaris [4] = assay: Tested in vivo for change in maximal arterial pressure (MAP) in dog after intravenous dose of 30 mg/kg; format: functional, Canis lupus familiaris, Artery
Canis familiaris [5] = assay: Tested in vivo for change in heart rate (HR) in dog after intravenous dose of 3 ug/kg; format: functional, Canis lupus familiaris
Canis familiaris [6] = assay: Tested in vivo for change in maximal arterial pressure (MAP) in dog after intravenous dose of 300 ug/kg; format: functional, Canis lupus familiaris, Artery
How it was run: (§2)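 Mean arterial blood pressure was recorded in dogs (N = 2) given the hydrobromide salt by intravenous infusion, dosed as (μg/kg)/min. Values are percent change from the control reading taken just before infusion. The minimum change counted as significant (p < 0.05) was ±5.2%.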

Canis familiaris [7] = assay: Tested in vivo for change in heart rate (HR) in dog after intravenous dose of 300 ug/kg; format: functional, Canis lupus familiaris
Canis familiaris [8] = assay: Tested in vivo for change in maximal arterial pressure (MAP) in dog after intravenous dose of 3 ug/kg; format: functional, Canis lupus familiaris, Artery; how it was run: as §2
Canis familiaris [9] = assay: Tested in vivo for change in heart rate (HR) in dog after intravenous dose of 30 ug/kg; format: functional, Canis lupus familiaris
Dopamine receptor [10] = assay: Tested in vitro for dopamine agonist activity in rabbit ear artery after at a dose of 3 ug/kg; format: functional, tissue-based, Oryctolagus cuniculus; how it was run: as §1
Canis familiaris [11] = assay: Tested in vivo for change in maximal arterial pressure (MAP) in dog after intravenous dose of 30 ug/kg; format: functional, Canis lupus familiaris, Artery; how it was run: as §2
Dopamine receptor [12] = assay: Tested in vitro for dopamine agonist activity in rabbit ear artery after at a dose of 0.3 mg/kg; format: functional, Oryctolagus cuniculus; design: dose 0.3 mg/kg
Canis familiaris [13] = assay: Tested in vivo for change in heart rate (HR) in dog after intravenous dose of 30 (ug/kg)/min

Compound: CCCN(CCC)CCc1ccc(O)c(O)c1
EC50 (Dopamine receptor [1]): 80 nM | Change (Canis familiaris [2]): -21.9% | Change (Canis familiaris [3]): 1.5% | Change (Canis familiaris [4]): -17.7%

Compound: NCCc1ccc(O)c2c1CC(=O)N2
Change (Canis familiaris [5]): -2.9% | Change (Canis familiaris [6]): 62.6% | Change (Canis familiaris [7]): -15.8% | Change (Canis familiaris [8]): -10.6% | Change (Canis familiaris [9]): -2.9% | EC50 (Dopamine receptor [10]): 116 nM | Change (Canis familiaris [11]): -16.1%

EC50 (Dopamine receptor [12]): 122 nM
Compound: C=CCN1CCc2c(cc(O)c(O)c2Cl)C(c2ccc(O)cc2)C1 (stereo unspecified)

Compound: CCCN(CCC)CCc1ccc(O)c2c1CC(=O)N2 [SKF-89124A]
Change (Canis familiaris [2]): 28.4% | EC50 (Dopamine receptor [12]): 1.8 nM | Change (Canis familiaris [4]): 28.4% | Change (Canis familiaris [13]): -6.9%
